Calls of active or inactive are those of the source. No cut-off for these calls is given here.
Columns and labels:
[1] = target: Serine/threonine-protein kinase PLK1 (Homo sapiens, UniProt P53350); experiment: Inhibition of PLK1 in human HeLa cells lysate at 50 uM pre incubated for 15 mins followed by ATP acyl phosphate probe addition and measured after 10 mins by LC-MS/MS analysis relative to control; assay type: subcellular; settings: time 25.0 min
[2] = test system: A549; experiment: Antitumor activity against human A549 cells xenografted in NOD/SCID mouse assessed as increase in p21 protein expression level at 50 mg/kg, ip administered twice a day for 2 days by Western blot analysis; assay type: functional, organism-based; settings: time 2.0 day
In short: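 A549 cells (1×10^6, in DMEM) were injected s.c. into the right flank of 6-week-old Nod/Scid mice. On day 21, mice received 50 mg/kg twice daily or carrier; 2 per group. After 2 days, tumors were homogenized in E1A buffer. Western blot read BMK1 activation (mobility shift) and p21, quantified by densitometry normalized to GAPDH.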

[3] = target: Serine/threonine-protein kinase PLK4 (Homo sapiens, UniProt O00444); experiment: Binding affinity to PLK4 (unknown origin) assessed as dissociation constant by ATP-competition binding assay
[4] = target: Epidermal growth factor receptor (Homo sapiens, UniProt P00533); experiment: Inhibition of EGFR in human HeLa cells lysate at 50 uM pre incubated for 15 mins followed by ADP acyl phosphate probe addition and measured after 10 mins by LC-MS/MS analysis relative to control; assay type: subcellular; settings: time 25.0 min
[5] = target: RAC-alpha serine/threonine-protein kinase (Homo sapiens, UniProt P31749); experiment: Inhibition of AKT1 in human HeLa cells lysate at 50 uM pre incubated for 15 mins followed by ATP acyl phosphate probe addition and measured after 10 mins by LC-MS/MS analysis relative to control; assay type: subcellular; settings: time 25.0 min
In short: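 HeLa cell lysates (5 mg/mL total protein) were preincubated with inhibitor at 0, 0.8, 2, 10 or 50 μM for 15 min. ATP or ADP acylphosphate probe was then added (5 μM final) for 10 min, and reactions were stopped with urea. Up to four fragment ions per kinase probe-peptide were quantified by targeted MS. % inhibition was taken relative to untreated lysate. Run in duplicate.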

[6] = target: T1, Calcium/calmodulin-dependent protein kinase type II subunit gamma (Homo sapiens, UniProt Q13555); experiment: Inhibition of CAMK2g in human HeLa cells lysate at 50 uM pre incubated for 15 mins followed by ADP acyl phosphate probe addition and measured after 10 mins by LC-MS/MS analysis relative to control; assay type: subcellular; settings: time 25.0 min
In short: (§1)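 KiNativ-type profiling in HeLa lysate (5 mg/mL total protein). Lysate preincubated 15 min with inhibitor at 50, 10, 2, 0.8 or 0 μM, then ATP or ADP acylphosphate probe added (5 μM final) for 10 min. Reaction stopped with urea and analysed by targeted MS, using up to four fragment ions per kinase peptide-probe conjugate. % inhibition calculated against untreated lysate. Duplicate reactions.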

[7] = target: STE20-like serine/threonine-protein kinase (Homo sapiens, UniProt Q9H2G2); experiment: Inhibition of SLK in human HeLa cells lysate pre incubated for 15 mins followed by ADP acyl phosphate probe addition and measured after 10 mins by LC-MS/MS analysis; assay type: subcellular
[8] = target: Tyrosine-protein kinase Lyn (Homo sapiens, UniProt P07948); experiment: Inhibition of LYN in human HeLa cells lysate at 50 uM pre incubated for 15 mins followed by ATP acyl phosphate probe addition and measured after 10 mins by LC-MS/MS analysis relative to control; assay type: subcellular; settings: time 25.0 min
[9] = target: Ribosomal protein S6 kinase alpha-1 (Homo sapiens, UniProt Q15418); experiment: Inhibition of RSK1 domain 1 in human HeLa cells lysate pre incubated for 15 mins followed by ADP acyl phosphate probe addition and measured after 10 mins by LC-MS/MS analysis; assay type: subcellular
[10] = target: Dual specificity mitogen-activated protein kinase kinase; MEK1/2 (Homo sapiens, UniProt P36507+Q02750); experiment: Inhibition of MAP2K1/MAP2K2 in human HeLa cells lysate pre incubated for 15 mins followed by ATP acyl phosphate probe addition and measured after 10 mins by LC-MS/MS analysis; assay type: subcellular
[11] = target: Eukaryotic elongation factor 2 kinase (Homo sapiens) (UniProt O00418); experiment: Inhibition of EEF2K in human HeLa cells lysate at 2 uM pre incubated for 15 mins followed by ATP acyl phosphate probe addition and measured after 10 mins by LC-MS/MS analysis relative to control; assay type: subcellular; settings: time 25.0 min
[12] = target: Phosphatidylinositol 5-phosphate 4-kinase type-2 beta (Homo sapiens) (UniProt P78356); experiment: Inhibition of PIP5K2B in human HeLa cells lysate at 2 uM pre incubated for 15 mins followed by ATP acyl phosphate probe addition and measured after 10 mins by LC-MS/MS analysis relative to control; assay type: subcellular; settings: time 25.0 min
[13] = target: T2, Serine/threonine-protein kinase A-Raf (Homo sapiens) (UniProt P10398); experiment: Inhibition of ARAF in human HeLa cells lysate at 50 uM pre incubated for 15 mins followed by ATP acyl phosphate probe addition and measured after 10 mins by LC-MS/MS analysis relative to control; assay type: subcellular; settings: time 25.0 min; in short: as §1
T2 sequence (whole entry): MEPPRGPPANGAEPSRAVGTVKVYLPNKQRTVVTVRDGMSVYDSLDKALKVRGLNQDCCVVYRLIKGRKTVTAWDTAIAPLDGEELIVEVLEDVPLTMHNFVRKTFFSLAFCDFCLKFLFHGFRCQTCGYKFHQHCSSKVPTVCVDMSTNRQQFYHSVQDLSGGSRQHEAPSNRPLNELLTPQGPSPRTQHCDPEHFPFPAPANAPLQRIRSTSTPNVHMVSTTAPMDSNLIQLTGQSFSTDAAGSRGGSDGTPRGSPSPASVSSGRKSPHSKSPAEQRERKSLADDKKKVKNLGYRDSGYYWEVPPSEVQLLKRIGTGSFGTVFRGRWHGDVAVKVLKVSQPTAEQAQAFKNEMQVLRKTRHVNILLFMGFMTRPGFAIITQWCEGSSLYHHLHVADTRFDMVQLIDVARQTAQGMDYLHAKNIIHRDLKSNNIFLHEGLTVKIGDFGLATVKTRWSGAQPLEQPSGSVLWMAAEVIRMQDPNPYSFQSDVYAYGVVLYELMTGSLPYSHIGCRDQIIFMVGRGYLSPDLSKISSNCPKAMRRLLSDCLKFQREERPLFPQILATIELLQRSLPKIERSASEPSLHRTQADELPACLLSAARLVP

[14] = target: Peripheral plasma membrane protein CASK (Homo sapiens) (UniProt O14936); experiment: Inhibition of CASK in human HeLa cells lysate at 10 uM pre incubated for 15 mins followed by ADP acyl phosphate probe addition and measured after 10 mins by LC-MS/MS analysis relative to control; assay type: subcellular; settings: time 25.0 min
In short: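 KiNativ profiling in HeLa lysate (5 mg/mL total protein). Lysate incubated 15 min with inhibitor at 50, 10, 2, 0.8 or 0 μM. ATP or ADP acylphosphate probe then added (5 μM final) and reacted 10 min. Reaction stopped with urea and analysed by targeted MS, using up to four fragment ions per kinase peptide-probe conjugate. % inhibition taken against untreated lysate. Run in duplicate.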

[15] = target: Interleukin-1 receptor-associated kinase 4 (Homo sapiens, UniProt Q9NWZ3); experiment: Inhibition of IRAK4 in human HeLa cells lysate pre incubated for 15 mins followed by ADP acyl phosphate probe addition and measured after 10 mins by LC-MS/MS analysis; assay type: subcellular
[16] = target: T1, Calcium/calmodulin-dependent protein kinase type II subunit gamma; experiment: Inhibition of CAMK2g in human HeLa cells lysate at 10 uM pre incubated for 15 mins followed by ATP acyl phosphate probe addition and measured after 10 mins by LC-MS/MS analysis relative to control; assay type: subcellular; settings: time 25.0 min; in short: as §1

T1 sequence (Q13555 whole entry, the tested form may be a part): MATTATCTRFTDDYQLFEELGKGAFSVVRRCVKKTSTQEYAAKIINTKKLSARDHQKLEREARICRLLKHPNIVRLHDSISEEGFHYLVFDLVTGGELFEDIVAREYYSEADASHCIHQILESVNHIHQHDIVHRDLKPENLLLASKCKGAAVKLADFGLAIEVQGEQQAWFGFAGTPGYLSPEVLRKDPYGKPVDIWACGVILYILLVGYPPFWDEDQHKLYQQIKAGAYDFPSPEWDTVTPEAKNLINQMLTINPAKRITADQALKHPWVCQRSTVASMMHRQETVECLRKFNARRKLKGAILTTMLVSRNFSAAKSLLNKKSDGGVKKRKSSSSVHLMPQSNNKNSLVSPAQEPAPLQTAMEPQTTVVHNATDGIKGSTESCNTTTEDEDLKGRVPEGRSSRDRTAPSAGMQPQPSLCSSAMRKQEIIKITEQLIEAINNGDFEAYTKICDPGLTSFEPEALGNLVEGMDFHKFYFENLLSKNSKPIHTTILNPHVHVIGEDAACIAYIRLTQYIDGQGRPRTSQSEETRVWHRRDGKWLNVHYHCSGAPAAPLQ
Chain of Interleukin-1 receptor-associated kinase 4 (Q9NWZ3 whole entry): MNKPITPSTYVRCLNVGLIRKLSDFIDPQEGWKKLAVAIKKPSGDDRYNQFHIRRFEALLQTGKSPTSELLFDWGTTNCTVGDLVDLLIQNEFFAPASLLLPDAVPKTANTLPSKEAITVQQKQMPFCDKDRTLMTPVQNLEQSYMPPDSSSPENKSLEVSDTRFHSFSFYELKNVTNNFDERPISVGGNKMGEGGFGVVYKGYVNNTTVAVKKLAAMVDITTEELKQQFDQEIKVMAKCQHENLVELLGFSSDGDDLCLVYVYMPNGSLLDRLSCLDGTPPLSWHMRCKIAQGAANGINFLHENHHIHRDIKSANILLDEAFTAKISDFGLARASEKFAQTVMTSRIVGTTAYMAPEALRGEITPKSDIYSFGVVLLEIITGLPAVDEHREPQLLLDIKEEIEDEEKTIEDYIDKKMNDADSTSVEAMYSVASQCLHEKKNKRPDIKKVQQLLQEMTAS
Chain of Serine/threonine-protein kinase PLK4 (O00444 whole entry): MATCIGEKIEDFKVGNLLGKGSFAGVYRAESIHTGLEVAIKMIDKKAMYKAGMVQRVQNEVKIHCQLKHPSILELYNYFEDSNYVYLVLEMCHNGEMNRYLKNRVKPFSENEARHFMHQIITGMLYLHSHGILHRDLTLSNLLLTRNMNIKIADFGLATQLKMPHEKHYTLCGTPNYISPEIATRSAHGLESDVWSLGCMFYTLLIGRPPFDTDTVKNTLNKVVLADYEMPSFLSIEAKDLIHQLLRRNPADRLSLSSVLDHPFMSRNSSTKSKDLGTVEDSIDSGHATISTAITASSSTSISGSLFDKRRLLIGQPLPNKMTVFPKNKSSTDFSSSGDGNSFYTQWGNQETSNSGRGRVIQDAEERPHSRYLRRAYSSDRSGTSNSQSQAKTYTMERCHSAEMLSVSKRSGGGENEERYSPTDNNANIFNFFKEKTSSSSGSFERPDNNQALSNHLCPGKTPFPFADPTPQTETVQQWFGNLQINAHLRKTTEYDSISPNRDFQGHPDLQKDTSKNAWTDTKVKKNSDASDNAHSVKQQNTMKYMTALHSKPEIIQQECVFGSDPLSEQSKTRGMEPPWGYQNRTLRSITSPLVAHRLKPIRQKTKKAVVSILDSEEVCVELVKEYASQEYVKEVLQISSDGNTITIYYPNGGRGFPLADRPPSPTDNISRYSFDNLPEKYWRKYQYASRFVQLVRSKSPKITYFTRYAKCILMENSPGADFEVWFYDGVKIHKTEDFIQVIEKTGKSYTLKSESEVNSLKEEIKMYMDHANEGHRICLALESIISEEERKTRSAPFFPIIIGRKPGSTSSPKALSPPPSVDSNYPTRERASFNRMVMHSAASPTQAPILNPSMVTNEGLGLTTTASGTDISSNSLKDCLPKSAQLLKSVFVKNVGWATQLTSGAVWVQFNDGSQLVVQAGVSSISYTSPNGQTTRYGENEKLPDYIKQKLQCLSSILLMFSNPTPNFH
Chain of STE20-like serine/threonine-protein kinase (Q9H2G2 whole entry): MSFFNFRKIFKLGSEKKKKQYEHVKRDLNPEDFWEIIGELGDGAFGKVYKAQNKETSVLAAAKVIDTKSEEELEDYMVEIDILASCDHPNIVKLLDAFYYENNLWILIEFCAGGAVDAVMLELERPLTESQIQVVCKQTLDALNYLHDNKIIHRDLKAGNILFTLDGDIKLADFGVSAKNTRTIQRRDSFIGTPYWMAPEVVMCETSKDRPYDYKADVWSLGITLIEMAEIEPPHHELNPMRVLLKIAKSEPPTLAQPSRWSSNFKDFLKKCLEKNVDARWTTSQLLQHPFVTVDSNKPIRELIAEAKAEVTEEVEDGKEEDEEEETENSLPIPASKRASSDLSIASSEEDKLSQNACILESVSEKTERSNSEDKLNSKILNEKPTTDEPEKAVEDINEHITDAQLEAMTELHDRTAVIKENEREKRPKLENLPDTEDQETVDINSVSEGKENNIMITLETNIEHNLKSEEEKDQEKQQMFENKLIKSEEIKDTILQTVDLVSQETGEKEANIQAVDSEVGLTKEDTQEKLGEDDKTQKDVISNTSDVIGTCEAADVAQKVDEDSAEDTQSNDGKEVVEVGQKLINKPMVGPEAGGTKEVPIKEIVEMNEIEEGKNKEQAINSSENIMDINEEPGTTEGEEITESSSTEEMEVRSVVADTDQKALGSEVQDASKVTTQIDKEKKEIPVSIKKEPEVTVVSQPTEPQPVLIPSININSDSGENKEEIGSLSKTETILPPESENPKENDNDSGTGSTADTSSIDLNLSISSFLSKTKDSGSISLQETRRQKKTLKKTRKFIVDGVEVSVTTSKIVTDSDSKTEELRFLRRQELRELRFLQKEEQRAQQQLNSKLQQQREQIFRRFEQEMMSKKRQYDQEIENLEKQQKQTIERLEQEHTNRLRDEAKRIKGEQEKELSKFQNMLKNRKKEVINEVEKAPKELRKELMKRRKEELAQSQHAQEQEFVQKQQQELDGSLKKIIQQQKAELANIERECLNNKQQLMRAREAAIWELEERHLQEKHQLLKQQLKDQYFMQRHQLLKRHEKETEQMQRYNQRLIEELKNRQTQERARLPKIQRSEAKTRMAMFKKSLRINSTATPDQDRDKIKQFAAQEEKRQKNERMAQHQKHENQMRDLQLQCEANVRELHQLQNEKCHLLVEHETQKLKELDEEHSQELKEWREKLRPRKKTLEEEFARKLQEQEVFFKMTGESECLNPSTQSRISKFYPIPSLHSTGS
Chain of Eukaryotic elongation factor 2 kinase (Homo sapiens) (O00418 whole entry): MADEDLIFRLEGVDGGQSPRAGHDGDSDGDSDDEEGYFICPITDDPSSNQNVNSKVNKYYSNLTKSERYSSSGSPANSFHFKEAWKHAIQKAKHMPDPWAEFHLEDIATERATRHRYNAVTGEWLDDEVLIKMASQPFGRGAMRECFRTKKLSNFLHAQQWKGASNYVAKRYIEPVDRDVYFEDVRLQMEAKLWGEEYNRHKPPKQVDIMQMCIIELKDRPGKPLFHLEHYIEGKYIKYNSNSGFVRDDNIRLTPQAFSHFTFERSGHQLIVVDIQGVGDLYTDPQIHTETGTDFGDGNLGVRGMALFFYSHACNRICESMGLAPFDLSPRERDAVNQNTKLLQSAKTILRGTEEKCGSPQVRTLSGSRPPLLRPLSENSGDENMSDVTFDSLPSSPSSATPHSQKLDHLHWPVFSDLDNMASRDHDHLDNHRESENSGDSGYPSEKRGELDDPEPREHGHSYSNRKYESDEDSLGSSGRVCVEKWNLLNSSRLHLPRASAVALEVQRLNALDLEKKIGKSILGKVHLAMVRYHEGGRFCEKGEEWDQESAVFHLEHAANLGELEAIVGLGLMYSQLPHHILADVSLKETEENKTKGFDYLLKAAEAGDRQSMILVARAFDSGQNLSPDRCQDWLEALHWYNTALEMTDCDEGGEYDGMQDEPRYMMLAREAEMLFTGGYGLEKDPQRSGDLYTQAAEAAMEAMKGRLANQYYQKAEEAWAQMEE
Chain of Phosphatidylinositol 5-phosphate 4-kinase type-2 beta (Homo sapiens) (P78356 whole entry): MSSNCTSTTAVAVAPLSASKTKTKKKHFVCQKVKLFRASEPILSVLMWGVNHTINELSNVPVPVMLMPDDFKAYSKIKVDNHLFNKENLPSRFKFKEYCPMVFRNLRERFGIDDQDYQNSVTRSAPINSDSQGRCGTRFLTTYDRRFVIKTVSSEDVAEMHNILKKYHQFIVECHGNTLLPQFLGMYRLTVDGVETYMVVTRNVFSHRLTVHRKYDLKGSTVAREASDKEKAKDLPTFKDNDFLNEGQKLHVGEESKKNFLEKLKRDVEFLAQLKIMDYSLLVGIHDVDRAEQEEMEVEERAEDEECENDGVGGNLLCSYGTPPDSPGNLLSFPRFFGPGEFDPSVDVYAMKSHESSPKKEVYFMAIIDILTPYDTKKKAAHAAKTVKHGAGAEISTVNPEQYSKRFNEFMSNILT
Chain of Serine/threonine-protein kinase PLK1 (P53350 whole entry): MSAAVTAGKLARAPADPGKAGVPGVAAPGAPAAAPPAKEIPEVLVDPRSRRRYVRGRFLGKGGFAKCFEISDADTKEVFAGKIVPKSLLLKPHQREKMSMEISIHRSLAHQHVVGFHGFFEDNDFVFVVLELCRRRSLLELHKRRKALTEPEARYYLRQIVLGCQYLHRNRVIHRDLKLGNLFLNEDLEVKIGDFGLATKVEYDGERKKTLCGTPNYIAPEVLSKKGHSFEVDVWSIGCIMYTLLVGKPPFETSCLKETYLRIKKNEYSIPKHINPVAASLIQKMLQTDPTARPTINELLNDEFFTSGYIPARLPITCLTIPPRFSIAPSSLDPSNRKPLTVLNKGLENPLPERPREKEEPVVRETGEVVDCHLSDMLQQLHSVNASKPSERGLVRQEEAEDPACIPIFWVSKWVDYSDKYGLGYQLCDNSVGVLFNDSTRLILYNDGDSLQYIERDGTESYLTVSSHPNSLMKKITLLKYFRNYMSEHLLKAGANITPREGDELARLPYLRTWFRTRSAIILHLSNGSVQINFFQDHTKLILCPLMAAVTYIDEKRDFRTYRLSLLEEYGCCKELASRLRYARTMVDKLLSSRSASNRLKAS

CCOc1cc(N2CCC(O)CC2)ccc1Nc1ncc2c(n1)N(C)c1ccccc1C(=O)N2C
inhibition [1]: -6.5% | Activity [2]: Active | Kd [3]: 0.6 µM | inhibition [4]: 5.9% | inhibition [5]: 15.4% | inhibition [6]: 14.1% | IC50 [7]: > 50 µM | inhibition [8]: -5.2% | IC50 [9]: > 50 µM | IC50 [10]: > 50 µM | inhibition [11]: 1.5% | inhibition [12]: -2.7% | inhibition [13]: 4.3% | inhibition [14]: -8.1% | IC50 [15]: > 50 µM | inhibition [16]: -8.6%

— ChEMBL document CHEMBL5661979, “Pharmacological inhibition of BMK1 suppresses tumor growth through promyelocytic leukemia protein” (Cancer Cell, 2010)
